Screening data as filed in PubChem.
The full list was thinned out, with hits kept by preference.
Diaphorase act: diaphorase activation or chemical reduction counter-screen; Diaphorase/resazurin coupled assay, resorufin fluorescence, 16 min; stronger effect = higher value; 1 = vehicle wells, 0 = NADH-free wells; AID 1229; activation factor at 20 µM; 0.005% of 190,000 active;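 active = diaphorase activity raised at least twofold by the compound at 20 µM; inactive = activation factor below 2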
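Measured by – red resorufin fluorescence at 544/590 nm excitation/emission · Test system – Clostridium kluyveri diaphorase, purified enzyme · Incubation – reaction time 16 min, room temperature · Buffer or medium – 50 mM HEPES pH 7.4 with 4.542 mM MgCl2, 0.005% Tween 20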
FLuc act counter: affects firefly luciferase, flagging false hits in luciferase stimulation screens; ATPlite luciferase biochemical, luminescence, 10 min; 0 = ATP-free wells, 1 = DMSO control; 200,000 tested, under 10 active; activation factor at 10 µM; P08659;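 active = luciferase activation factor, scaled between plate controls, of at least 2 with compound at 10 µM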
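assay system = Luciferase/luciferin detection reagent, cell-free biochemical luciferase assay | also added = ATP substrate | times = 10 min post-reagent at room temperature | measured by = luminescence from luciferase reaction | measure = luciferase activation, seen as luminescence increase over controls | benchmarks = low control with PBS replacing ATP, high control enzyme plus ATP without compound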
ABCB6 inh MLPCN: human ABCB6 transporter inhibition | AID 602162 | 0.19% of 360,000 active | Q9NP58 | K562-ABCB6 porphyrin accumulation, flow cytometry, 1 h; stronger effect = lower value | fluorescence ratio to DMSO, % at 10 µM;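 active = fluorescence ratio to DMSO below 75%, the collection mean minus 3 SD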;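 note: signal is porphyrin accumulated inside mitochondria; 100% equals median channel fluorescence of DMSO control wells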
Target sequence (Q9NP58 whole entry, looked up): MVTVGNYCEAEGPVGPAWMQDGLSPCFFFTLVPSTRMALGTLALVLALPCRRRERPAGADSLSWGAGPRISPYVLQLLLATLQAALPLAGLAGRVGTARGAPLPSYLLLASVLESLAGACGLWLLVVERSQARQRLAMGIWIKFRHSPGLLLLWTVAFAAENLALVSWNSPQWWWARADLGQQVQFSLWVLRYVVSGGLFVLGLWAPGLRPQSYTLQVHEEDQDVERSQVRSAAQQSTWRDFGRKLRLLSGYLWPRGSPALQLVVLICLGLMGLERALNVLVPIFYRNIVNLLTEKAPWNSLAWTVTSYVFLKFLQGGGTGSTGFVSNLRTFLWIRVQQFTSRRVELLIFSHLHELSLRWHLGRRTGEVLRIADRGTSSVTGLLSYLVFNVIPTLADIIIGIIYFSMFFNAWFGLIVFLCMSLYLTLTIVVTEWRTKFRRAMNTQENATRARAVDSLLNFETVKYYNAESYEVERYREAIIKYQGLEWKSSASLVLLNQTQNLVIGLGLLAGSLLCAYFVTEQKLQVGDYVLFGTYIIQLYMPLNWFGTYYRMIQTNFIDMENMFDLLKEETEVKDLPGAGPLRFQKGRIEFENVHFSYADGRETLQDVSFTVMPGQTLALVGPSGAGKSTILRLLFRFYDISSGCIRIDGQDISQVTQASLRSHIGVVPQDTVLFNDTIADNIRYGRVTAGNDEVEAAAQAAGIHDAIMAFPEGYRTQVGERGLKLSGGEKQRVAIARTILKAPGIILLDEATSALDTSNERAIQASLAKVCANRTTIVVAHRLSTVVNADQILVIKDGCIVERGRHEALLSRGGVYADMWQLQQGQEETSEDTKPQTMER
FLuc inh counter: counter-screen for luciferase assay inhibitors: firefly luciferase inhibition; P08659; ATPLite firefly luciferase biochemical luminescence, 10 min; inhibition, % at 10 µM; 1.5% of 200,000 active; AID 1006;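 active = inhibition above about 50% when tested at 10 µM, limit read from the data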
ABCG2 block: blocks JC-1 efflux by human ABCG2 transporter; Q9UNQ0; IgMXP3 cells, flow cytometry; inhibition, % at 6.6 µM; 0.1% of 190,000 active; AID 1325;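 active = inhibition above 80%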;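 note: 0% = DMSO and 100% = nicardipine control wells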
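Test system: ABCG2 IgMXP3 and barcoded ABCB1 CCRF-Adr cell mix; Schedule: cells with compound and JC-1, 10 min at 25 °C, rotating, no wash; Technique: flow cytometry of retained JC-1 fluorescence; Measure: % inhibition of efflux relative to nicardipine and DMSO; Controls: nicardipine high and DMSO low controls.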
ABCB1 inh: human ABCB1 inhibition, ABCG2 as counter-screen; 0.067% of 190,000 active; P08183; CCRF-Adr cells, JC-1 efflux, flow cytometry; inhibition, % at 6.6 µM; in the data active = inhibition above about 40%;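 note: 0% = vehicle and 100% = reference inhibitor; higher value means more JC-1 retained so stronger ABCB1 efflux block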
* marks the source's active call; other numbers are inactive results; . = no result given.

SMILES | Diaphorase act | FLuc act counter | ABCB6 inh MLPCN | FLuc inh counter | ABCG2 block | ABCB1 inh
Nc1cc(=O)[nH]c(=O)n1CCCc1ccccc1 | . | . | 101 | . | . | .
CCc1ccc(/C=C/C(=O)C2C(=O)c3ccccc3C2=O)cc1 | 1 | 0 | 104 | 96* | -1 | 0
CCOc1ccccc1C(=O)Nc1cc(OC)ccc1OC | 0.9 | 1 | 102 | -3 | 100* | 3
Cc1cc(=O)n2nc(N3CCC(C(=O)NCc4ccc(Cl)cc4)CC3)sc2n1 | . | . | 102 | . | . | .
Cc1cc(C(=O)COC(=O)c2ccc3c(c2)OCO3)c(C)n1Cc1cccs1 | 0.8 | 0.7 | 98 | 31 | 0 | 0
Cc1ccccc1NP1(=O)OCCCN1Cc1ccccc1Cl (centres undefined) | . | . | 181 | . | . | .
Cc1ccc(-c2noc(-c3ccccc3Br)n2)cc1 | 0.8 | 0.3 | 92 | 67* | 7 | 1
Cc1ccc(-c2ccc(SCC(=O)Nc3ccc4c(c3)OCCO4)nn2)cc1 | 0.8 | 0.4 | 99 | 57* | 1 | 0
Cc1nc2cc(NC(=O)Nc3cccc4ccccc34)ccc2n1C | 0.8 | 0.4 | 102 | 56* | -2 | -1
CC1=C(C(=O)N2CCOCC2)CC(CC(=O)NCCCCc2ccccc2)C(=O)N1Cc1ccc(F)cc1 (centres undefined) | . | . | 101 | . | . | .
Cc1ccc(C(=O)Nc2nnc(SCC(=O)N3CCCc4ccccc43)s2)cc1 | 0.8 | 0 | 97 | 98* | 2 | 0
COc1ccc(NS(=O)(=O)c2ccc(C)c(C(=O)N3CC(C)OC(C)C3)c2)cc1 (centres undefined) | . | . | 96 | . | . | .
Cc1ccc(NC(=O)c2c(C)nc3ccccn23)cc1C | 1.1 | 0.3 | 95 | 67* | 4 | 1
Cc1cc(C)nc(Nc2n[nH]c(-c3ccccc3Cl)n2)n1 | 0.9 | 0.4 | 92 | 58* | 6 | 1
O=C(CC(Nc1ccc(Cl)cc1)C(=O)O)c1ccccc1 (centres undefined) | 1 | 0.3 | 94 | 69* | 15 | 1
S=c1nc(NCc2cccc(Cl)c2)c2ccccc2[nH]1 | . | . | 96 | . | . | .
Oc1ccc2ccccc2c1/C=N/Nc1nnc(-c2ncc[nH]2)c2ccccc12 | 1 | 0.8 | 94 | 16 | 0 | 0
CCOC(=O)CNC(=O)CSc1nnc(NC(=O)c2ccc3c(c2)OCO3)s1 | . | . | 97 | . | . | .
c1ccc(-c2nc(-c3ccccn3)no2)cc1 | 1.1 | 0.1 | 95 | 90* | 0 | 0
Brc1ccc(OCc2cn3ccccc3n2)cc1 | 1.1 | 0.2 | 98 | 77* | 14 | 1
O=C(CNC(=O)c1cccs1)c1ccc(F)cc1 | 0.9 | 0.5 | 99 | 52* | 0 | 0
O=C(CSc1ncnc2ccccc12)c1ccco1 | 0.8 | 0.2 | 104 | 81* | 3 | 0
CCOC(=O)c1cc(S(=O)(=O)N(C)Cc2ccccc2)cn1C | . | . | 94 | . | . | .
COc1ccc(OC)c(C2C(C#N)=C(N)N(N(C)C)C3=C2C(=O)CC(C)(C)C3)c1 (centres undefined) | . | . | 99 | . | . | .
CSc1ccc(CN2CCC(N3CCC(C(=O)NC4CC4)CC3)CC2)cc1 | . | . | 99 | . | . | .
SMILES | Diaphorase act | FLuc act counter | ABCB6 inh MLPCN | FLuc inh counter | ABCG2 block | ABCB1 inh
Cn1c2c(c(=O)n1-c1ccccc1)CSCC2 | . | . | 105 | . | . | .
COCCSc1ccccc1C(=O)N1CCc2ccccc21 | . | . | 99 | . | . | .
O=C(N/N=C/c1ccc2c(c1)OCO2)c1cccs1 | 1 | 0.2 | 97 | 75* | 7 | 0
CC(=O)N1c2ccc(S(=O)(=O)N3CCCC3C(=O)Nc3ccc(C)cc3)cc2CC1C (centres undefined) | . | . | 96 | . | . | .
C=C(C)Cn1c2ccc(NC(=O)NCc3ccccc3)cc2c(=O)n1C | . | . | 97 | . | . | .
Cc1nn(-c2nc3ccccc3[nH]2)c(=O)c2ccccc12 | 0.9 | 0 | 93 | 97* | 4 | 2
COc1ccc(C(O)(C(C)C)C(CN2CCOCC2)c2ccc(Cl)cc2)cc1 (centres undefined) | . | . | 98 | . | . | .
O=C(CSc1nnc2c(Cl)cc(C(F)(F)F)cn12)NCc1ccc(F)cc1 | 0.7 | 1 | 98 | -3 | 0 | 0
C(=N\Nc1nccc(-c2cccnc2)n1)/c1ccccc1 | . | . | 102 | . | . | .
Cc1ccc(C(=O)Nc2ccc3c(c2)OCCO3)o1 | 0.9 | 0.2 | 104 | 84* | 3 | 1
COc1ccc(C(=O)Nc2cc(C)on2)cc1 | 1 | 0.3 | 96 | 73* | 32 | 0
Cc1cc(=O)[nH]c(S/C=C/c2ccccc2)n1 | 1 | 0.2 | 101 | 77* | 1 | 0
COc1ccccc1N1CCN(c2ccc(-c3ccccc3)nn2)CC1 | 0.9 | 0.1 | 98 | 90* | 6 | 0
O=C(CSc1nnc2ccc(-c3ccc(Br)cc3)nn12)NCC1CCCO1 (centres undefined) | . | . | 101 | . | . | .
Cc1ccc(S(=O)(=O)N2C[C@H]3C(=O)C[C@@H](c4cccc(Cl)c4)N(S(=O)(=O)c4ccc(C)cc4)[C@H]3C[C@H]2c2cccc(Cl)c2)cc1 | . | . | 98 | . | . | .
CC(/C=N/NC(=O)c1ccco1)=C\c1ccccc1 | 0.8 | 0.1 | 100 | 90* | 2 | 0
C/C(=N\NC(=O)c1nn(C)c(C)c1Br)c1cccc(NC(=O)c2ccc(F)cc2)c1 | 0.8 | 0.3 | 97 | 69* | -4 | 0
O=C(CN1CCN(Cc2ccccc2)CC1)NNC(=O)c1ccccc1 | . | . | 99 | . | . | .
COC(=O)c1ccccc1S(=O)(=O)N1CCC(C(=O)NC2CCCCC2)CC1 | . | . | 89 | . | . | .
NC(=O)CC(NC(=O)Cc1cccc2ccccc12)c1ccc(NCCCN2CCCC2=O)c([N+](=O)[O-])c1 (centres undefined) | . | . | 101 | . | . | .
CC1(C)CC(=O)c2sc(NC(=O)c3ccc4ncsc4c3)nc2C1 | 0.8 | 0.5 | 95 | 55* | 1 | 0
N/C(=N\OC(=O)c1ccco1)c1ccccn1 | 1 | 0.4 | 97 | 55* | 1 | 0
CC(C)n1c(/N=C/c2c[nH]c3ccccc23)nc2ccccc21 | 0.8 | 0.7 | 98 | 33 | 2 | 1
CCOC(=O)CNC(=O)CSc1nnc(NC(=O)c2ccc(C)cc2)s1 | 1 | 0.1 | 97 | 94* | 3 | 0
Nc1c(Cl)ncnc1N/N=C/c1ccc2ccccc2n1 | 0.8 | 0.3 | 100 | 72* | 6 | 1
SMILES | Diaphorase act | FLuc act counter | ABCB6 inh MLPCN | FLuc inh counter | ABCG2 block | ABCB1 inh
Cc1cc(C)n(CCNS(=O)(=O)c2ccc(C)c(C)c2)n1 | . | . | 99 | . | . | .
O=C(O)c1cccc(COc2ccccc2Cl)c1 | 1 | 0.4 | 100 | 63* | 7 | 1
CCOC(=O)c1c(N)sc(C(=O)Nc2ccc3c(c2)OCO3)c1C | 0.9 | 0.1 | 100 | 90* | 5 | 1
O=S1(=O)N=C(Nc2nc3c(s2)CCCC3)c2ccccc21 | 0.9 | 0.1 | 80 | 87* | -6 | -1
CN1CCN(C(=O)/C=C/c2ccc(C#N)cc2)CC1 | . | . | 100 | . | . | .
COc1ccccc1-c1nc(-c2ccc(Br)cc2)no1 | 0.7 | 0.8 | 86 | 15 | 1 | 0
